Assay results as given in ChEMBL document CHEMBL4373711, “Development of 3,5-Dinitrophenyl-Containing 1,2,4-Triazoles and Their Trifluoromethyl Analogues as Highly Efficient Antitubercular Agents Inhibiting Decaprenylphosphoryl-β-d-ribofuranose 2'-Oxidase” (J Med Chem, 2019).
In brackets after ≈: the same amount, converted by molar mass. Activity calls are given as the source filed them. The rule behind the calls is not given here.

What was measured:
[1] = tested on: Mycobacterium kansasii; experiment: Antimycobacterial activity against Mycobacterium kansasii CNCTC My 235/80 after 7 days; type: functional; conditions: CNCTC My 235/80, 168 h
Summary of the method: (§1)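 Microdilution in Šula's semisynthetic medium; compounds in DMSO at 32–0.03 µM. Inoculum from 1.0 McFarland suspension diluted 10-4. […] Isoniazid and rifampicin as reference drugs.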

[2] = tested on: Mycobacterium kansasii; experiment: Antimycobacterial activity against Mycobacterium kansasii CNCTC My 235/80 after 21 days; type: functional; conditions: CNCTC My 235/80, 504 h; summary of the method: as §1
[3] = tested on: Mycobacterium kansasii; experiment: Antimycobacterial activity against Mycobacterium kansasii 6509/96 after 7 days; type: functional; conditions: 6509/96, 168 h; summary of the method: as §1
[4] = tested on: Mycobacterium kansasii; experiment: Antimycobacterial activity against Mycobacterium kansasii 6509/96 after 14 days; type: functional; conditions: 6509/96, 336 h; summary of the method: as §1
[5] = tested on: Mycobacterium kansasii; experiment: Antimycobacterial activity against Mycobacterium kansasii 6509/96 after 21 days; type: functional; conditions: 6509/96, 504 h; summary of the method: as §1
[6] = tested on: Mycobacterium tuberculosis; experiment: Antimycobacterial activity against XDR Mycobacterium tuberculosis Praha 131 after 14 days; type: functional; conditions: Praha 131, 336 h
Summary of the method: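 M. tuberculosis strains (H37Rv and clinical MDR/XDR isolates) tested by microdilution in Šula's semisynthetic medium. Compounds were dissolved in DMSO and tested at 32 to 0.03 µM in twofold steps. Inoculum was a 1.0 McFarland suspension diluted 10-3. Plates were incubated at 37 °C and read at 14 and 21 days.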

[7] = tested on: Staphylococcus aureus; experiment: Antibacterial activity against Staphylococcus aureus subsp. aureus ATCC 29213 CCM 4223 at highest concentration measured after 24 to 48 hrs by alamar blue dye based broth microdilution assay; type: functional, organism-based
[8] = tested on: Staphylococcus aureus; experiment: Antibacterial activity against methicillin-resistant Staphylococcus aureus subsp. aureus ATCC 43300 CCM 4750 at highest concentration measured after 24 to 48 hrs by alamar blue dye based broth microdilution assay; type: functional, organism-based
[9] = tested on: Staphylococcus epidermidis; experiment: Antibacterial activity against Staphylococcus epidermidis at highest concentration measured after 24 to 48 hrs by alamar blue dye based broth microdilution assay; type: functional, organism-based
[10] = tested on: Enterococcus faecalis; experiment: Antibacterial activity against Enterococcus faecalis ATCC 29212 CCM 4224 at highest concentration measured after 24 to 48 hrs by alamar blue dye based broth microdilution assay; type: functional, organism-based
[11] = tested on: Escherichia coli; experiment: Antibacterial activity against Escherichia coli ATCC 25922 CCM 3954 at highest concentration measured after 24 to 48 hrs by alamar blue dye based broth microdilution assay; type: functional, organism-based
[12] = tested on: Candida albicans; experiment: Antifungal activity against Candida albicans ATCC 24433 CCM 8320 at highest concentration measured after 24 to 48 hrs by alamar blue dye based broth microdilution assay; type: functional, organism-based
[13] = tested on: Lichtheimia corymbifera; experiment: Antifungal activity against Lichtheimia corymbifera CCM 8077 at highest concentration measured after 24 to 48 hrs by alamar blue dye based broth microdilution assay; type: functional, organism-based
[14] = target: T1, Decaprenylphosphoryl-beta-D-ribose oxidase (Mycobacterium tuberculosis (strain ATCC 25618 / H37Rv)) (UniProt P9WJF1); experiment: Inhibition of DprE1 in Mycobacterium tuberculosis H37Rv assessed as accumulation of trehalose monomycolates at 10 times MIC measured after 24 hrs in presence of [14C]-acetate by TLC-based autoradiography
T1 sequence (whole entry): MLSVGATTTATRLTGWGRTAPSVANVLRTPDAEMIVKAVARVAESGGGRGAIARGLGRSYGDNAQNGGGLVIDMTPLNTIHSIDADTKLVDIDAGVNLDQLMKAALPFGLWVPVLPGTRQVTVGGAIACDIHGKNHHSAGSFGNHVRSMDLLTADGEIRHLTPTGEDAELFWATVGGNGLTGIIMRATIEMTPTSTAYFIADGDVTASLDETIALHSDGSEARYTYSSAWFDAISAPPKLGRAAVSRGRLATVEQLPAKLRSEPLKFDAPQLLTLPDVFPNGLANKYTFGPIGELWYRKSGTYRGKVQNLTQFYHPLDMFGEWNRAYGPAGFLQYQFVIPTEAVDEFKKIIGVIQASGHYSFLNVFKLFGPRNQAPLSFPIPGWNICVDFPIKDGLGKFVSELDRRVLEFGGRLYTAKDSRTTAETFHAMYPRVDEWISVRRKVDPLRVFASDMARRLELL
Summary of the method: (§2)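 M. tuberculosis H37Rv cultures were exposed to compound at final 10× or 100× MIC, or to DMSO, together with [14C]-acetate at 1 µCi/ml final. After 24 h, lipids were extracted in CHCl3/CH3OH (2:1) for 2 h at 65 °C and given two Folch washes. Extracts were run on TLC in CHCl3/CH3OH/H2O (20:4:0.5), then autoradiographed for 7 days at -80 °C.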

[15] = target: T1, Decaprenylphosphoryl-beta-D-ribose oxidase (Mycobacterium tuberculosis (strain ATCC 25618 / H37Rv)); experiment: Inhibition of DprE1 in Mycobacterium tuberculosis H37Rv assessed as accumulation of trehalose dimycolates at 100 times MIC measured after 24 hrs in presence of [14C]-acetate by TLC-based autoradiography; summary of the method: as §2
[16] = target: T1, Decaprenylphosphoryl-beta-D-ribose oxidase (Mycobacterium tuberculosis (strain ATCC 25618 / H37Rv)); experiment: Inhibition of DprE1 in Mycobacterium tuberculosis H37Rv assessed as accumulation of trehalose monomycolates at 100 times MIC measured after 24 hrs in presence of [14C]-acetate by TLC-based autoradiography; summary of the method: as §2
[17] = tested on: HepG2; experiment: Cytotoxicity against human HepG2 cells assessed as reduction in cell viability after 48 hrs by CellTiter 96 aqueous one solution assay; type: cell-based; conditions: HepG2, 48 h
[18] = Cytotoxicity against human HepG2 cells assessed as cell viability at 30 uM after 48 hrs by CellTiter 96 aqueous one solution assay relative to control; type: cell-based; conditions: read-out: Activity
Summary of the method: (§3)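 HepG2 (DMEM, 10% FBS, 1 mM pyruvate) or A431 (DMEM, 10% FBS) seeded 10,000 cells/well, 24 h at 37 °C, 5% CO2, then 30 µM compound for 48 h. MTS reagent 60 min, absorbance 490 nm, background subtracted; 0.1% DMSO vehicle = 100%, 10% SDS = 0% viability.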

[19] = tested on: A-431; experiment: Cytotoxicity against human A431 cells assessed as reduction in cell viability after 48 hrs by CellTiter 96 aqueous one solution assay; type: cell-based; conditions: A-431, 48 h
[20] = Cytotoxicity against human A431 cells assessed as cell viability at 30 uM after 48 hrs by CellTiter 96 aqueous one solution assay relative to control; type: cell-based, A-431; conditions: read-out: Activity; summary of the method: as §3
[21] = Selectivity index, ratio of IC50 for human HepG2 cells to MIC>99 for antimycobacterial activity against Mycobacterium kansasii CNCTC My 235/80 after 14 days; type: toxicity; conditions: read-out: Selectivity Index
[22] = Selectivity index, ratio of IC50 for human HepG2 cells to MIC>99 for antimycobacterial activity against Mycobacterium kansasii CNCTC My 235/80 after 21 days; type: toxicity; conditions: read-out: Selectivity Index
[23] = Selectivity index, ratio of IC50 for human HepG2 cells to MIC>99 for antimycobacterial activity against XDR Mycobacterium tuberculosis Praha 131 after 14 days; type: toxicity; conditions: read-out: Selectivity Index
Summary of the method: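 SI from HepG2 IC50 and M. tuberculosis MIC. HepG2 cells: DMEM + 10% FBS + 1 mM pyruvate, 10,000/well, 48 h treatment, 0.1% DMSO and 10% SDS controls, MTS absorbance at 490 nm.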

[24] = Selectivity index, ratio of IC50 for human A431 cells to MIC>99 for antimycobacterial activity against Mycobacterium tuberculosis H37Rv CNCTC My 331/88 after 21 days; type: toxicity; conditions: read-out: Selectivity Index

| Compound | MIC99 [1] | MIC99 [2] | MIC99 [3] | MIC99 [4] | MIC99 [5] | MIC99 [6] | Activity [7] | Activity [8] | Activity [9] | Activity [10] | Activity [11] | Activity [12] | Activity [13] | inhibition [14] | inhibition [15] | inhibition [16] | IC50 [17] | viability at 48 h, 30 µM [18] | IC50 [19] | viability at 48 h, 30 µM [20] | also measured |
| --- | --- | --- | --- | --- | --- | --- | --- | --- | --- | --- | --- | --- | --- | --- | --- | --- | --- | --- | --- | --- | --- |
| CCCCCCn1c(SCc2cc([N+](=O)[O-])cc([N+](=O)[O-])c2)nnc1-c1ccccc1 | 1 µM (≈ 0.442 µg/mL) | 2 µM (≈ 0.883 µg/mL) | 1 µM (≈ 0.442 µg/mL) | 2 µM (≈ 0.883 µg/mL) | 2 µM (≈ 0.883 µg/mL) | 2 µM (≈ 0.883 µg/mL) | inactive | inactive | inactive | inactive | inactive | inactive | inactive | inactive | inactive | inactive | – | – | – | – | – |
| O=[N+]([O-])c1cc(-c2nnc(SCc3ccccc3)n2Cc2ccccc2)cc([N+](=O)[O-])c1 | 0.03 µM (≈ 0.0134 µg/mL) | 0.03 µM (≈ 0.0134 µg/mL) | 0.03 µM (≈ 0.0134 µg/mL) | 0.03 µM (≈ 0.0134 µg/mL) | 0.03 µM (≈ 0.0134 µg/mL) | 0.03 µM (≈ 0.0134 µg/mL) | inactive | inactive | inactive | inactive | inactive | inactive | inactive | inactive | Active | Active | > 30 µM | 106% | > 30 µM | 111% | – |
| COc1ccc(CSc2nnc(-c3cc([N+](=O)[O-])cc(C(F)(F)F)c3)n2Cc2ccccc2)cc1 | 0.5 µM (≈ 0.25 µg/mL) | 0.5 µM (≈ 0.25 µg/mL) | 0.5 µM (≈ 0.25 µg/mL) | 1 µM (≈ 0.501 µg/mL) | 1 µM (≈ 0.501 µg/mL) | 0.5 µM (≈ 0.25 µg/mL) | inactive | inactive | inactive | inactive | inactive | inactive | inactive | Active | – | – | > 30 µM | 86% | > 30 µM | 74% | – |
| O=[N+]([O-])c1cc(-c2nnc(SCc3ccccc3)n2Cc2ccccc2)cc(C(F)(F)F)c1 | 0.03 µM (≈ 0.0141 µg/mL) | 0.03 µM (≈ 0.0141 µg/mL) | 0.03 µM (≈ 0.0141 µg/mL) | 0.03 µM (≈ 0.0141 µg/mL) | 0.03 µM (≈ 0.0141 µg/mL) | 0.06 µM (≈ 0.0282 µg/mL) | inactive | inactive | inactive | inactive | inactive | inactive | inactive | Active | – | – | 21.5 µM | 18% | 10.1 µM | 37% | selectivity ratio at 336 h [21]: > 100; selectivity ratio at 504 h [22]: > 100; selectivity ratio at 336 h [23]: > 100; selectivity ratio at 504 h [24]: > 100 |
| COc1ccc(CSc2nnc(-c3cc([N+](=O)[O-])cc([N+](=O)[O-])c3)n2Cc2ccccc2)cc1 | 0.03 µM (≈ 0.0143 µg/mL) | 0.03 µM (≈ 0.0143 µg/mL) | 0.03 µM (≈ 0.0143 µg/mL) | 0.03 µM (≈ 0.0143 µg/mL) | 0.03 µM (≈ 0.0143 µg/mL) | 0.03 µM (≈ 0.0143 µg/mL) | inactive | inactive | inactive | inactive | inactive | inactive | inactive | inactive | Active | Active | > 30 µM | 104% | > 30 µM | 92% | – |
| COc1ccc(Cn2c(SCc3cc([N+](=O)[O-])cc([N+](=O)[O-])c3)nnc2-c2ccccc2)cc1 | 1 µM (≈ 0.478 µg/mL) | 2 µM (≈ 0.955 µg/mL) | – | – | – | 2 µM (≈ 0.955 µg/mL) | inactive | inactive | inactive | inactive | inactive | inactive | inactive | inactive | inactive | inactive | > 30 µM | 133% | > 30 µM | 127% | – |
